# From the M2OR odorant receptor database
# Where a chain is given by its changes, count along the chain named.
# How the values were obtained:
# Conditions in all cases: stereoisomer not certain
# OR2T7 (Homo sapiens) = target: T1, OR2T7 (Homo sapiens) (UniProt P0C7T2)
# T1 sequence (whole entry): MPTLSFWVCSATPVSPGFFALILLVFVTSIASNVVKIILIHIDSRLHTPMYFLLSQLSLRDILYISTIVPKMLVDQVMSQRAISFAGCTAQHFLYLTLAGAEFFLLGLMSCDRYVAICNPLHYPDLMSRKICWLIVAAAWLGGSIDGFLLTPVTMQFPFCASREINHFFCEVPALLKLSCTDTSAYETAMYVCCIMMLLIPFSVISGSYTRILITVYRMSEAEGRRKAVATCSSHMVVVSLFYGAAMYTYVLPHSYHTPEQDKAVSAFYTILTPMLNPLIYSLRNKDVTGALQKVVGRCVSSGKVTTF
# In short: (§1)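 Values were gathered from published papers (main text and supplementary material), with extra details requested from the original authors when needed, and checked for typos and inconsistencies. Each receptor–molecule pair is called responsive (active) if the original authors judged the measured signal statistically different from baseline, and non-responsive (inactive) otherwise. Assay methods varied by source, often transient mammalian cell-line luciferase assays. Recorded details include cell line, G-protein, co-transfected protein and tags.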
# OR2T8 (Homo sapiens) = target: T2, OR2T8 (Homo sapiens) (UniProt A6NH00)
# T2 sequence (whole entry): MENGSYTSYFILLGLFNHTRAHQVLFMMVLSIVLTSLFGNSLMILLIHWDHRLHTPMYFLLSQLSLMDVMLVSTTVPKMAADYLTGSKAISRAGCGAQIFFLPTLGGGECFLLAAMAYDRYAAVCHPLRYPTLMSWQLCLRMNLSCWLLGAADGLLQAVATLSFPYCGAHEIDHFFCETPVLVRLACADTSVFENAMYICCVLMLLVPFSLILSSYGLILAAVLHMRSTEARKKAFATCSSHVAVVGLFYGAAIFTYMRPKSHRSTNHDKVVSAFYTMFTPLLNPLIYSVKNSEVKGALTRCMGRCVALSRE
# In short: as §1
# OR2V1 (Homo sapiens) = target: T3, OR2V1 (Homo sapiens) (UniProt Q8NHB1)
# T3 sequence (whole entry): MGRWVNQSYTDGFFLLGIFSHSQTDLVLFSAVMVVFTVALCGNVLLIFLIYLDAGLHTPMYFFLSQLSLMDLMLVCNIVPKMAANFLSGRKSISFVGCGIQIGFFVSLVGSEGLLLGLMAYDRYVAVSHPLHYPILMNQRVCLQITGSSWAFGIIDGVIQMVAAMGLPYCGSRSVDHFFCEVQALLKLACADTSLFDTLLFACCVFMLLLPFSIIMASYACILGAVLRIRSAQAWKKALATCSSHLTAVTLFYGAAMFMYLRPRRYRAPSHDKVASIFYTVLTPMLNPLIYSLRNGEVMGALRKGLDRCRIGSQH
# In short: as §1
# OR2V2 (Homo sapiens) = target: T4, OR2V2 (Homo sapiens) (UniProt Q96R30)
# T4 sequence (whole entry): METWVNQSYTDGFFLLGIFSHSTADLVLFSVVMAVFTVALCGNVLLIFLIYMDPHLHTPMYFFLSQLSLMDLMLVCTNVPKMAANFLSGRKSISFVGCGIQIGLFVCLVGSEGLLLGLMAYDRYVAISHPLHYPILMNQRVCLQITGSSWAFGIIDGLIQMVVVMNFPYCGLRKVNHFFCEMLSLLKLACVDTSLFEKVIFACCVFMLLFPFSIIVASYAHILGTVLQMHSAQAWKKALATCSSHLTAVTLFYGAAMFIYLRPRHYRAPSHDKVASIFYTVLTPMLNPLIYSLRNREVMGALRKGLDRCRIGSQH
# In short: as §1
# OR2W1 (Homo sapiens) = target: T5, OR2W1 (Homo sapiens) (UniProt Q9Y3N9)
# T5 sequence (whole entry): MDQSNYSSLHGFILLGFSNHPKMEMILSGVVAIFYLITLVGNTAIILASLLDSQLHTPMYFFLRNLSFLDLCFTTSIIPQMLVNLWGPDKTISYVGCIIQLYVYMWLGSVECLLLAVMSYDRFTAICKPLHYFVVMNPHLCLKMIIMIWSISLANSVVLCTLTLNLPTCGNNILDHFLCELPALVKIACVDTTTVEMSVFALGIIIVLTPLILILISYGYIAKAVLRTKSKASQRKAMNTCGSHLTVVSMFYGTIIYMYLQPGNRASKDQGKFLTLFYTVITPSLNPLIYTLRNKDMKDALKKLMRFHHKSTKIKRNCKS
# In short: as §1
# OR2T6 C23G = tested on: T6, OR2T6 C23G
# T6 sequence (whole entry): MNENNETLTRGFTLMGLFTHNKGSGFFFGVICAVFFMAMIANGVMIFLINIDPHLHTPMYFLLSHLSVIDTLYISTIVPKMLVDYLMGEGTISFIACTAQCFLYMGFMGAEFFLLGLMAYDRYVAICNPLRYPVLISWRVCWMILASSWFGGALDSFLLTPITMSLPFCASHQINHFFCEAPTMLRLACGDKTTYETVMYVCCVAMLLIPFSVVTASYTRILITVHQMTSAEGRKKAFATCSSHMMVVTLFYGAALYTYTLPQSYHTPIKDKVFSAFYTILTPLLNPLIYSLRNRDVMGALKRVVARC
# In short: as §1
# OR2T7 = tested on: T7, OR2T7
# T7 sequence (whole entry): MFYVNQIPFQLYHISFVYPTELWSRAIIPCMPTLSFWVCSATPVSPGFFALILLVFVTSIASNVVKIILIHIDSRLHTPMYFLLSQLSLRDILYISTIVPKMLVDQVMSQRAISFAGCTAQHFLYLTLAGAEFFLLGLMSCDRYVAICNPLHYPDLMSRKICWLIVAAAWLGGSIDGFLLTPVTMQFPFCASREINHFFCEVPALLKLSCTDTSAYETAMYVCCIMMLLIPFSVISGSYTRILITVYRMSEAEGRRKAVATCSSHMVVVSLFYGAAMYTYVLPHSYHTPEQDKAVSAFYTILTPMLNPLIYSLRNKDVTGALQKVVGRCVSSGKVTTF
# In short: as §1
# OR2W1 G96V = tested on: T8, OR2W1 G96V
# T8 sequence (whole entry): T5 sequence (whole entry) with G96V
# In short: as §1
# OR2W1 [1] = tested on: T9, OR2W1
# T9 sequence (whole entry): T5 sequence (whole entry) with D296N
# In short: as §1
# OR2W1 [2] = tested on: T10, OR2W1; remark: listed apart in the source
# T10 sequence (whole entry): T5 sequence (whole entry) with M81V
# In short: as §1
smiles,measurement,setting,value
CCCCCC(S)C(C)CO (centres undefined),odorant receptor agonist call,OR2T7 (Homo sapiens),inactive
same,odorant receptor agonist call,OR2T8 (Homo sapiens),inactive
same,odorant receptor agonist call,OR2V1 (Homo sapiens),inactive
same,odorant receptor agonist call,OR2V2 (Homo sapiens),inactive
same,odorant receptor agonist call,OR2W1 (Homo sapiens),inactive
CCCCCC1CCCC(=O)O1 (centres undefined),odorant receptor agonist call,OR2W1 (Homo sapiens),inactive
CCCCC(S)C(C)CO (centres undefined),odorant receptor agonist call,OR2T7 (Homo sapiens),inactive
same,odorant receptor agonist call,OR2T8 (Homo sapiens),inactive
same,odorant receptor agonist call,OR2V1 (Homo sapiens),inactive
same,odorant receptor agonist call,OR2V2 (Homo sapiens),inactive
same,odorant receptor agonist call,OR2W1 (Homo sapiens),inactive
OCc1ccccc1,odorant receptor agonist call,OR2W1 (Homo sapiens),inactive
O=C(O)C=Cc1ccc(O)cc1,odorant receptor agonist call,OR2W1 (Homo sapiens),inactive
CC1=NC(C)C(C)S1 (centres undefined),odorant receptor agonist call,OR2T6 C23G,inactive
same,odorant receptor agonist call,OR2T7,inactive
same,odorant receptor agonist call,OR2T8 (Homo sapiens),inactive
same,odorant receptor agonist call,OR2V1 (Homo sapiens),inactive
same,odorant receptor agonist call,OR2V2 (Homo sapiens),inactive
same,odorant receptor agonist call,OR2W1 (Homo sapiens),inactive
same,odorant receptor agonist call,OR2W1 G96V,inactive
CCCCCCC=CCCC=O,odorant receptor agonist call,OR2T6 C23G,inactive
same,odorant receptor agonist call,OR2T7 (Homo sapiens),inactive
same,odorant receptor agonist call,OR2T8 (Homo sapiens),inactive
same,odorant receptor agonist call,OR2V1 (Homo sapiens),inactive
same,odorant receptor agonist call,OR2V2 (Homo sapiens),inactive
same,odorant receptor agonist call,OR2W1 (Homo sapiens),inactive
same,odorant receptor agonist call,OR2W1 G96V,inactive
CCCCCC(=O)C(C)C(C)=O (centres undefined),odorant receptor agonist call,OR2T7 (Homo sapiens),inactive
same,odorant receptor agonist call,OR2T8 (Homo sapiens),inactive
same,odorant receptor agonist call,OR2V1 (Homo sapiens),inactive
same,odorant receptor agonist call,OR2V2 (Homo sapiens),inactive
same,odorant receptor agonist call,OR2W1 (Homo sapiens),inactive
same,odorant receptor agonist call,OR2W1 [1],active
same,odorant receptor agonist call,OR2W1 [2],active
CCCCCC1=C(C)CCC1=O,odorant receptor agonist call,OR2W1 (Homo sapiens),active
CCCCCCCCCCO,odorant receptor agonist call,OR2W1 (Homo sapiens),active
CCC=O,odorant receptor agonist call,OR2W1 (Homo sapiens),inactive
COc1nccnc1C(C)C,odorant receptor agonist call,OR2W1 (Homo sapiens),inactive
COc1cccc(OC)c1O,odorant receptor agonist call,OR2W1 (Homo sapiens),inactive
Cc1cccc(C)c1O,odorant receptor agonist call,OR2W1 (Homo sapiens),inactive
CCCCCC(=O)CC,odorant receptor agonist call,OR2W1 (Homo sapiens),active
CC1=C(O)C(=O)OC1C (centres undefined),odorant receptor agonist call,OR2T6 C23G,inactive
same,odorant receptor agonist call,OR2T7,inactive
same,odorant receptor agonist call,OR2T8 (Homo sapiens),inactive
same,odorant receptor agonist call,OR2V1 (Homo sapiens),inactive
same,odorant receptor agonist call,OR2V2 (Homo sapiens),inactive
same,odorant receptor agonist call,OR2W1 (Homo sapiens),inactive
same,odorant receptor agonist call,OR2W1 G96V,inactive
C=C1CCC2CC1C2(C)C (centres undefined),odorant receptor agonist call,OR2W1 (Homo sapiens),inactive
CC1=C(O)C(=O)C(C)O1 (centres undefined),odorant receptor agonist call,OR2T6 C23G,inactive
same,odorant receptor agonist call,OR2T7,inactive
same,odorant receptor agonist call,OR2T8 (Homo sapiens),inactive
same,odorant receptor agonist call,OR2V1 (Homo sapiens),inactive
same,odorant receptor agonist call,OR2V2 (Homo sapiens),inactive
same,odorant receptor agonist call,OR2W1 (Homo sapiens),inactive
same,odorant receptor agonist call,OR2W1 G96V,inactive
CCC1OC(C)=C(O)C1=O (centres undefined),odorant receptor agonist call,OR2T6 C23G,inactive
same,odorant receptor agonist call,OR2T7,inactive
same,odorant receptor agonist call,OR2T8 (Homo sapiens),inactive
same,odorant receptor agonist call,OR2V1 (Homo sapiens),inactive
same,odorant receptor agonist call,OR2V2 (Homo sapiens),inactive
same,odorant receptor agonist call,OR2W1 (Homo sapiens),inactive
same,odorant receptor agonist call,OR2W1 G96V,inactive
CCC(S)C(C)CO (centres undefined),odorant receptor agonist call,OR2T7 (Homo sapiens),inactive
same,odorant receptor agonist call,OR2T8 (Homo sapiens),inactive
same,odorant receptor agonist call,OR2V1 (Homo sapiens),inactive
same,odorant receptor agonist call,OR2V2 (Homo sapiens),inactive
same,odorant receptor agonist call,OR2W1 (Homo sapiens),inactive
CCCCCCC(=O)[O-].[H+],odorant receptor agonist call,OR2W1 (Homo sapiens),inactive
CC(=O)O,odorant receptor agonist call,OR2W1 (Homo sapiens),inactive
CC(=O)c1c(C)c([N+](=O)[O-])c(C(C)(C)C)c([N+](=O)[O-])c1C,odorant receptor agonist call,OR2T7 (Homo sapiens),inactive
same,odorant receptor agonist call,OR2T8 (Homo sapiens),inactive
same,odorant receptor agonist call,OR2V1 (Homo sapiens),inactive
same,odorant receptor agonist call,OR2V2 (Homo sapiens),inactive
same,odorant receptor agonist call,OR2W1 (Homo sapiens),inactive
COc1cc(C(=O)O)ccc1O,odorant receptor agonist call,OR2W1 (Homo sapiens),inactive
CC(=O)Oc1ccccc1,odorant receptor agonist call,OR2W1 (Homo sapiens),inactive
CC(C)CCO,odorant receptor agonist call,OR2W1 (Homo sapiens),inactive
CCCCOC(=O)C(C)OC(=O)CCC (centres undefined),odorant receptor agonist call,OR2W1 (Homo sapiens),inactive
